The source made the active and inactive calls. The rule behind the calls is not given here.
system: Canis familiaris; assay: Diuretic activity in the dog (2 animals/dose) at (dose 1.56 mg/Kg), when administered perorally; assay type: functional, Canis lupus familiaris, Urine; details: not given
How it was run: (§1)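 Trained male beagles, fasted 24 h with tap water ad libitum. Bladder emptied by catheter, then 20 mL/kg tap water by stomach tube, with 4 mL/kg water at each hourly catheterization up to 8 h. The first 2 h of urine served as control. Oral dosing came after the second catheterization, and 1–6 h urine was pooled. Na⁺ and K⁺ were measured by flame photometry, Cl⁻ argentometrically, in mequiv/kg.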

| SMILES | Diuretic activity [ml kg-1 6hr-1] |
| --- | --- |
| NS(=O)(=O)c1cc(S(=O)(=O)[O-])c(NCc2ccco2)cc1SC1CCCCC1.[K+] | 32.6 |
| CN(c1ccccc1)c1cc(NCCc2ccco2)c(S(=O)(=O)[O-])cc1S(N)(=O)=O.[K+] | 59.9 |
| CCCCS(=O)(=O)c1cc(NCc2ccco2)c(S(=O)(=O)[O-])cc1S(N)(=O)=O.[Na+] | 65.5 |
| CCCCSc1cc(NCc2ccco2)c(S(=O)(=O)[O-])cc1S(N)(=O)=O.[K+] | 32.8 |
| NS(=O)(=O)c1cc(S(=O)(=O)[O-])c(NCCc2ccco2)cc1Oc1ccccc1.[K+] | 35.2 |

system: Canis familiaris; assay: Salidiuretic activity on the basis of the 1.56 mg/Kg perorally dog assay; compound was found to be active; assay type: functional, organism-based; details: Canis lupus familiaris; Urine

| SMILES | Saldiuretic activity |
| --- | --- |
| NS(=O)(=O)c1cc(S(=O)(=O)[O-])c(NCCc2ccco2)cc1Oc1ccccc1.[K+] | Active |

species: Rattus norvegicus; assay: Saluretic activity in the rat measured as concentration of K+ in urine; assay type: functional; details: not given
How it was run: (§2)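 Rats deprived of food 24 h, water ad libitum, dosed 50 mg/kg by stomach tube as suspension in 2% starch, no extra water load. Groups of three in diuresis funnels; urine over first 5 h collected. Na⁺ and K⁺ by flame photometry, Cl⁻ argentometrically; expressed as mequiv/kg.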

| SMILES | Saluretic activity [m equiv 5hr-1 kg-1] |
| --- | --- |
| NS(=O)(=O)c1cc(S(=O)(=O)[O-])c(NCc2ccco2)cc1SC1CCCCC1.[K+] | 0.5 |
| CN(c1ccccc1)c1cc(NCCc2ccco2)c(S(=O)(=O)[O-])cc1S(N)(=O)=O.[K+] | 2 |
| CCCCS(=O)(=O)c1cc(NCc2ccco2)c(S(=O)(=O)[O-])cc1S(N)(=O)=O.[Na+] | 2.2 |
| CCCCSc1cc(NCc2ccco2)c(S(=O)(=O)[O-])cc1S(N)(=O)=O.[K+] | 2.2 |
| NS(=O)(=O)c1cc(S(=O)(=O)[O-])c(NCCc2ccco2)cc1Oc1ccccc1.[K+] | 0.7 |

system: Canis familiaris; assay: Saluretic activity in the dog measured as concentration of K+ in urinary excretion (2 animals/dose) at (dose 1.56 mg/Kg, po); assay type: functional, Canis lupus familiaris, Urine; details: not given
How it was run: (§3)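 Male beagles trained to rest on a table and to accept stomach tube and catheter. Food withdrawn 24 h before, tap water ad libitum. Bladder emptied by catheter, then 20 mL/kg tap water by stomach tube. Catheterized hourly up to 8 h with 4 mL/kg water orally each time; first 2 h urine served as control. Oral dosing after second catheterization. Pooled 1–6 h urine; Na⁺/K⁺ by flame photometry, Cl⁻ argentometrically.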

| SMILES | Saldiuretic activity [m equiv 6hr-1 kg-1] | Saluretic activity [m equiv 6hr-1 kg-1] |
| --- | --- | --- |
| NS(=O)(=O)c1cc(S(=O)(=O)[O-])c(NCc2ccco2)cc1SC1CCCCC1.[K+] | 0.07 | – |
| CN(c1ccccc1)c1cc(NCCc2ccco2)c(S(=O)(=O)[O-])cc1S(N)(=O)=O.[K+] | – | 1.08 |
| CCCCS(=O)(=O)c1cc(NCc2ccco2)c(S(=O)(=O)[O-])cc1S(N)(=O)=O.[Na+] | 0.97 | – |
| CCCCSc1cc(NCc2ccco2)c(S(=O)(=O)[O-])cc1S(N)(=O)=O.[K+] | 0.35 | – |

system: not listed separately; assay: It is the ratio, measured as saluretic activity in the dog as concentration of Na+ in urinary excretion (dose 1.56 mg/Kg, perorally) to that of K; assay type: functional, Urine; details: not given; how it was run: as §1

| SMILES | Ratio |
| --- | --- |
| NS(=O)(=O)c1cc(S(=O)(=O)[O-])c(NCCc2ccco2)cc1Oc1ccccc1.[K+] | 4.2 |

system: not listed separately; assay: It is the ratio, measured as saluretic activity in the dog as concentration of Cl- in urinary excretion (dose 1.56 mg/Kg, po) to that of (Na+)+(K+); assay type: functional, Urine; details: not given; how it was run: as §1

| SMILES | Ratio |
| --- | --- |
| NS(=O)(=O)c1cc(S(=O)(=O)[O-])c(NCc2ccco2)cc1SC1CCCCC1.[K+] | 0.95 |
| CN(c1ccccc1)c1cc(NCCc2ccco2)c(S(=O)(=O)[O-])cc1S(N)(=O)=O.[K+] | 1 |
| CCCCSc1cc(NCc2ccco2)c(S(=O)(=O)[O-])cc1S(N)(=O)=O.[K+] | 1 |

species: Rattus norvegicus; assay: Diuretic activity in the rats, determined by a modified Lipschitz test; assay type: functional, Urine; details: not given
How it was run: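 Modified Lipschitz test: rats deprived of water 24 h, grouped in threes of similar weight in diuresis funnels. Oral dose of 50 mg/kg, suspended in 2% starch solution, by stomach tube.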

| SMILES | Diuretic activity [mL/kg] |
| --- | --- |
| NS(=O)(=O)c1cc(S(=O)(=O)[O-])c(NCc2ccco2)cc1SC1CCCCC1.[K+] | 0.8 |
| CN(c1ccccc1)c1cc(NCCc2ccco2)c(S(=O)(=O)[O-])cc1S(N)(=O)=O.[K+] | 1.2 |
| CCCCS(=O)(=O)c1cc(NCc2ccco2)c(S(=O)(=O)[O-])cc1S(N)(=O)=O.[Na+] | 3.8 |
| CCCCSc1cc(NCc2ccco2)c(S(=O)(=O)[O-])cc1S(N)(=O)=O.[K+] | 2.5 |
| NS(=O)(=O)c1cc(S(=O)(=O)[O-])c(NCCc2ccco2)cc1Oc1ccccc1.[K+] | 1.2 |

system: Rattus norvegicus; assay: Salidiuretic activity on the basis of the 50 mg/kg perorally rat assay; NA means inactive; details: Urine

| SMILES | Diuretic activity |
| --- | --- |
| NS(=O)(=O)c1cc(S(=O)(=O)[O-])c(NCCc2ccco2)cc1Oc1ccccc1.[K+] | inactive |

system: Canis familiaris; assay: Saluretic activity in the dog measured as concentration of Cl - in urinary excretion (2 animals/dose) at (dose 1.56 mg/Kg, perorally); assay type: functional, Canis lupus familiaris, Urine; details: not given
How it was run: (§4)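 Male beagles trained to the procedures, food withdrawn 24 h before, tap water ad libitum. Bladder emptied by catheter, then 20 mL/kg tap water by stomach tube, plus 4 mL/kg orally at each hourly catheterization up to 8 h. The first 2 h of urine served as control. Compound given orally after the second catheterization. Urine from 1–6 h post-dose pooled; Na⁺ and K⁺ by flame photometry, Cl⁻ argentometrically, in mequiv/kg.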

| SMILES | Saldiuretic activity [m equiv 6hr-1 kg-1] |
| --- | --- |
| NS(=O)(=O)c1cc(S(=O)(=O)[O-])c(NCCc2ccco2)cc1Oc1ccccc1.[K+] | 1.18 |

system: Canis familiaris; assay: Saluretic activity in the dog measured as concentration of Na+ in urinary excretion (2 animals/dose) at (dose 1.56 mg/Kg, perorally); assay type: functional, Canis lupus familiaris, Urine; details: not given; how it was run: as §3

| SMILES | Saluretic activity [m equiv 6hr-1 kg-1] |
| --- | --- |
| NS(=O)(=O)c1cc(S(=O)(=O)[O-])c(NCCc2ccco2)cc1Oc1ccccc1.[K+] | 0.89 |

system: Canis familiaris; assay: Saluretic activity in the dog measured as concentration of Na+ in urinary excretion (2 animals/dose) at (dose 1.56 mg/Kg, po); assay type: functional, Canis lupus familiaris, Urine; details: not given; how it was run: as §3

| SMILES | Saluretic activity [m equiv 6hr-1 kg-1] |
| --- | --- |
| NS(=O)(=O)c1cc(S(=O)(=O)[O-])c(NCc2ccco2)cc1SC1CCCCC1.[K+] | 0.27 |
| CN(c1ccccc1)c1cc(NCCc2ccco2)c(S(=O)(=O)[O-])cc1S(N)(=O)=O.[K+] | 4.7 |
| CCCCS(=O)(=O)c1cc(NCc2ccco2)c(S(=O)(=O)[O-])cc1S(N)(=O)=O.[Na+] | 4.92 |
| CCCCSc1cc(NCc2ccco2)c(S(=O)(=O)[O-])cc1S(N)(=O)=O.[K+] | 1.06 |

species: Rattus norvegicus; assay: Saluretic activity in the rat measured as concentration of chloride in urine; assay type: functional; details: not given; how it was run: as §2

| SMILES | Saluretic activity [m equiv 5hr-1 kg-1] |
| --- | --- |
| NS(=O)(=O)c1cc(S(=O)(=O)[O-])c(NCc2ccco2)cc1SC1CCCCC1.[K+] | 1.9 |
| CN(c1ccccc1)c1cc(NCCc2ccco2)c(S(=O)(=O)[O-])cc1S(N)(=O)=O.[K+] | 3.2 |
| CCCCS(=O)(=O)c1cc(NCc2ccco2)c(S(=O)(=O)[O-])cc1S(N)(=O)=O.[Na+] | 8.7 |
| CCCCSc1cc(NCc2ccco2)c(S(=O)(=O)[O-])cc1S(N)(=O)=O.[K+] | 3.6 |
| NS(=O)(=O)c1cc(S(=O)(=O)[O-])c(NCCc2ccco2)cc1Oc1ccccc1.[K+] | 0.9 |

system: not listed separately; assay: It is the ratio, measured as saluretic activity in the dog as concentration of Cl- in urinary excretion (dose 1.56 mg/Kg, po) to that of (Na++K+); assay type: functional, Urine; details: not given; how it was run: as §1

| SMILES | Ratio |
| --- | --- |
| CCCCS(=O)(=O)c1cc(NCc2ccco2)c(S(=O)(=O)[O-])cc1S(N)(=O)=O.[Na+] | 1 |

species: Rattus norvegicus; assay: Saluretic activity in the rat measured as concentration of Na+ in urine; assay type: functional; details: not given; how it was run: as §2

| SMILES | Saluretic activity [m equiv 5hr-1 kg-1] |
| --- | --- |
| NS(=O)(=O)c1cc(S(=O)(=O)[O-])c(NCc2ccco2)cc1SC1CCCCC1.[K+] | 1.4 |
| CN(c1ccccc1)c1cc(NCCc2ccco2)c(S(=O)(=O)[O-])cc1S(N)(=O)=O.[K+] | 2.2 |
| CCCCS(=O)(=O)c1cc(NCc2ccco2)c(S(=O)(=O)[O-])cc1S(N)(=O)=O.[Na+] | 7.3 |
| CCCCSc1cc(NCc2ccco2)c(S(=O)(=O)[O-])cc1S(N)(=O)=O.[K+] | 3.6 |
| NS(=O)(=O)c1cc(S(=O)(=O)[O-])c(NCCc2ccco2)cc1Oc1ccccc1.[K+] | 0.6 |

system: not listed separately; assay: It is the ratio, measured as saluretic activity in the dog as concentration of Na+ in urinary excretion (dose 1.56 mg/Kg, po) to that of K; assay type: functional, Urine; details: not given; how it was run: as §1

| SMILES | Ratio |
| --- | --- |
| NS(=O)(=O)c1cc(S(=O)(=O)[O-])c(NCc2ccco2)cc1SC1CCCCC1.[K+] | 3.9 |
| CN(c1ccccc1)c1cc(NCCc2ccco2)c(S(=O)(=O)[O-])cc1S(N)(=O)=O.[K+] | 4.3 |
| CCCCS(=O)(=O)c1cc(NCc2ccco2)c(S(=O)(=O)[O-])cc1S(N)(=O)=O.[Na+] | 5 |
| CCCCSc1cc(NCc2ccco2)c(S(=O)(=O)[O-])cc1S(N)(=O)=O.[K+] | 3 |

system: Canis familiaris; assay: Saluretic activity in the dog measured as concentration of Cl - in urinary excretion (2 animals/dose) at (dose 1.56 mg/Kg, po); assay type: functional, Canis lupus familiaris, Urine; details: not given; how it was run: as §4

| SMILES | Saldiuretic activity [m equiv 6hr-1 kg-1] |
| --- | --- |
| NS(=O)(=O)c1cc(S(=O)(=O)[O-])c(NCc2ccco2)cc1SC1CCCCC1.[K+] | 0.32 |
| CN(c1ccccc1)c1cc(NCCc2ccco2)c(S(=O)(=O)[O-])cc1S(N)(=O)=O.[K+] | 5.81 |
| CCCCS(=O)(=O)c1cc(NCc2ccco2)c(S(=O)(=O)[O-])cc1S(N)(=O)=O.[Na+] | 5.78 |
| CCCCSc1cc(NCc2ccco2)c(S(=O)(=O)[O-])cc1S(N)(=O)=O.[K+] | 1.43 |

system: Canis familiaris; assay: Saluretic activity in the dog measured as concentration of K+ in urinary excretion (2 animals/dose) at (dose 1.56 mg/Kg, perorally); assay type: functional, Canis lupus familiaris, Urine; details: not given; how it was run: as §4

| SMILES | Saluretic activity [m equiv 6hr-1 kg-1] |
| --- | --- |
| NS(=O)(=O)c1cc(S(=O)(=O)[O-])c(NCCc2ccco2)cc1Oc1ccccc1.[K+] | 0.21 |

system: not listed separately; assay: It is the ratio, measured as saluretic activity in the dog as concentration of Cl- in urinary excretion (dose 1.56 mg/Kg, perorally) to that of (Na+)+(K+); assay type: functional, Urine; details: not given; how it was run: as §1

| SMILES | Ratio |
| --- | --- |
| NS(=O)(=O)c1cc(S(=O)(=O)[O-])c(NCCc2ccco2)cc1Oc1ccccc1.[K+] | 1.1 |

Reference: ChEMBL document CHEMBL1122273, “5-sulfamoylorthanilic acids, a sulfonamide series with salidiuretic activity” (J Med Chem, 1983)
